Ecoli rRNA inh = selective bacterial rRNA inhibition in E. coli | E. coli WT GFP vs humanized-ribosome RFP mutants, fluorescence, 24 h; active compounds read low; DMSO median 0, no signal -100 | hit rate 1.6% among 350,000 | GFP signal change (wild-type ribosome), % (concentration not given with the values);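 active = significant combined selectivity score with lowered wild-type GFP, culture density cut under 30%, mutant RFP and density less affected; inactive = any of these conditions unmet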
LGR2 antag = Drosophila LGR2 receptor signaling inhibition; HEK293 LGR2, CRE-luciferase, bursicon-stimulated, 4 h; inhibition, % at 9.99 µM; hit rate 0.35% among 380,000; AID 720647;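 active = drop in luminescence signal, shown as inhibition above about 50% in the replicate tests, limit read from the data, passing the limit was not always enough; inconclusive = probably only some replicates passing the limit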;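 also: agonist challenge used bursicon conditioned medium at about half maximal strength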
E-selectin induc = induces E-selectin expression in human endothelial cells; HUVEC E-selectin immunofluorescence imaging; normalized: neutral wells 0, TNF-alpha wells 100; activation, % at 7.58 µM; hit rate 0.37% among 260,000; AID 686992;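 active = mean E-selectin-positive cell signal at least 10% of the positive control, reached in at least 60% of replicates, without over 20% cell loss; inconclusive = no rule given, readout overlaps actives, possibly toxicity-flagged; inactive = the rest, including those meeting only one limit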
Target sequence (P16581 whole entry, looked up): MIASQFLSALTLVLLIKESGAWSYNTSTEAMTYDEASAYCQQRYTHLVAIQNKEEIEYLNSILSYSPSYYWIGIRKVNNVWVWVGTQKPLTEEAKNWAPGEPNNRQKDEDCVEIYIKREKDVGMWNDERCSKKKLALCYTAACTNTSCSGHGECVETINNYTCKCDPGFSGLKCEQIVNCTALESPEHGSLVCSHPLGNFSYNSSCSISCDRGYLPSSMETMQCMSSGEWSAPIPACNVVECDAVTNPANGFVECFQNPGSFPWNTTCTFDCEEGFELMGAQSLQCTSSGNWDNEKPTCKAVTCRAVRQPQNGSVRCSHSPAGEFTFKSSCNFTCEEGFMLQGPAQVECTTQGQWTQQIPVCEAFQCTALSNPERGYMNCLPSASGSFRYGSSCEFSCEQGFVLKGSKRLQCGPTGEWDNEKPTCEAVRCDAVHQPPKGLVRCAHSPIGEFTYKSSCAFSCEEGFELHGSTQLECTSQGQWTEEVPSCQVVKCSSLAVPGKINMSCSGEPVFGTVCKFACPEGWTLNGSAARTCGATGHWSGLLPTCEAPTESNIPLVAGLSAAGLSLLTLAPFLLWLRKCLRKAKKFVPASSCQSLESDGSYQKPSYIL
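Test system: HUVEC; input: 3,000 HUVEC/well; measured by: immunofluorescence imaging; read-out: % PE-positive cells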
EWS-Fli block = blocks EWS/Fli oncoprotein-driven transcription; AID 651661; hit rate 0.67% among 350,000; inhibition, % at 12.6 µM; A673 NR0B1-luciferase reporter, viability-normalised;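 active = mean inhibition of at least 50% after viability correction, with every replicate also passing that limit; inconclusive = mean reaches 50% but only one of two replicates passes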;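 also: firefly luciferase signal divided by Alamar Blue viability fluorescence both relative to DMSO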
DNA binder FP = binds DNA displacing acridine orange. shares compounds with EWS-Fli block. salmon sperm DNA acridine orange fluorescence polarization. AC35, µM (top dose mostly 68 µM), for the others: at the top dose activity change, negative = DNA binding. hit rate 2% among 640;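 active = fitted curve reaches a 35% signal fall AC35 below twice the sample's top valid tested dose, actives reach about 48 µM in these data; inactive = the rest, including activity in the rising direction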;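 also: lower polarization ratio signals compound binding to DNA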
Numbers without * were called inactive; ? = inconclusive; . = no result given. An excerpt weighted towards active compounds, which were near 2.4% of everything screened.

SMILES	Ecoli rRNA inh	LGR2 antag	E-selectin induc	EWS-Fli block	DNA binder FP
COC(=O)CC1(C(=O)OC)Oc2ccc(Br)cc2C(=O)N1c1cccc(Cl)c1Cl (stereo not given)	-13	20	.	64*	-8%
N#CC1=C(N)Oc2cc(N)ccc2C1c1cccc(Br)c1 (stereo not given)	-15	-4	.	62*	6%
CCN1C(=O)C(=O)c2cc(C)ccc21	5	-2	0	13	.
CCN1CCS/C1=C\C=C\C1=[N+](CC)CCS1	-32	24	1	53*	-1%
CN=c1scc(-c2ccccc2F)n1/N=C/c1ccc[nH]1	-22*	93*	.	87*	-8%
O=C(c1ccc(F)cc1)N1CC(=O)N2[C@H](C1)[C@H](c1ccc(C3=CCCC3)cc1)[C@@H]2CO	-2	7	1	.	.
CC(C)NC(=O)Nc1ccc2c(c1)C(=O)N([C@H](C)CO)C[C@H](C)[C@H](CN(C)C(=O)CCCN(C)C)OCCCC[C@H](C)O2	-1	-13	0	.	.
CCCCCCN(C(=O)CCCCCN1C(=O)NC(c2ccc(Cl)cc2)C(C(=O)OCc2ccccc2)=C1C)C(C(=O)NCCCC)c1ccc(OCC(=O)OC)c(C(=O)OC)c1 (stereo not given)	11	4	1	66*	0%
Cc1cccc(/C=C2/Sc3ccc(C(=O)NCCN4CCCC4)cc3NC2=O)c1	-56	-61	.	.	.
Cc1ccc(NC(=O)c2ccc(OCC3CCCO3)cc2)c(C)c1 (stereo not given)	.	3	1	.	.
O=c1[nH]c(=O)n([C@H]2C[C@H](O)[C@@H](CO)O2)cc1C(F)(F)F	.	0	1	57*	-3%
OC[C@H]1O[C@@H](n2cnc3c(NCc4ccco4)ncnc32)[C@H](O)[C@@H]1O	.	-14	-2	80*	-10%
O=C(O)c1ccc2cc(-c3ccccc3)[nH]c2c1	.	.	0	64*	-8%
O=C(c1cccc(F)c1)N1CC(=O)N2[C@H](C1)[C@@H](c1ccc(-c3ccccc3F)cc1)[C@@H]2CO	-2	5	0	6	.
C[C@@H]1CCCCO[C@H](CN(C)Cc2ccc(C(=O)Nc3ccccc3N)cc2)[C@@H](C)CN([C@H](C)CO)C(=O)c2cc(NS(=O)(=O)c3ccc(Cl)cc3)ccc2O1	-1	10	0	61*	-13%
O=C(CCC(=O)Nc1ccc(F)cc1)N/N=C/c1ccccc1O	14	3	.	-10	.
CC(C)NC(=O)N[C@@H]1C[C@@H]2O[C@H](CO)CC[C@@H]2O[C@@H]1CCc1ccc(-c2ccc(F)cc2)cc1	.	.	.	-1	.
Oc1c(C(c2ccc(Cl)cc2)N2CCCC2)cc(Cl)c2cccnc12 (stereo not given)	-50	19	-1	53*	-2%
C(=Cc1cnc2ccccc2n1)c1ccc2c(c1)OCO2	5	99*	0	88*	1%
CN1C/C(=C/c2ccsc2)C(=O)/C(=C/c2ccsc2)C1	.	8	1	61*	-13%
CC(C)CC#Cc1ccc2c(c1)O[C@H](CN(C)Cc1ccccn1)[C@H](C)CN([C@H](C)CO)S2(=O)=O	-34	15	0	18	.
C[C@H](CO)N1C[C@H](C)[C@H](CN(C)Cc2ccc(C(=O)Nc3ccccc3N)cc2)Oc2ccc(NS(=O)(=O)c3cccs3)cc2C1=O	-5	-20	4	54*	-4%
COc1cccc(-c2ccc3c(c2)O[C@H](CN(C)Cc2cncnc2)[C@H](C)CN([C@@H](C)CO)S3(=O)=O)c1	-3	2	0	-18	.
O=C(C[C@H]1C[C@H]2c3cc(NS(=O)(=O)c4ccc(F)cc4)ccc3O[C@H]2[C@H](CO)O1)NCc1ccc(Oc2ccccc2)cc1	-8	22	0	54*	6%
OCC1OC(n2cnc3c(NCc4ccco4)ncnc32)C(O)C1O (stereo not given)	5	-4	.	76*	-13%
SMILES	Ecoli rRNA inh	LGR2 antag	E-selectin induc	EWS-Fli block	DNA binder FP
Cc1c(CC(=O)NCCCC(=O)O)c(=O)oc2cc3c(cc12)CCC(C)(C)O3	1	1	0	66*	-13%
COc1ccc(CN(C)C[C@@H]2Oc3c(NC(=O)Nc4c(C)noc4C)cccc3C(=O)N([C@H](C)CO)C[C@H]2C)cc1	-3	11	0	-3	.
C[C@@H]1CN([C@H](C)CO)C(=O)c2cccc(NS(=O)(=O)c3ccccc3)c2O[C@@H]1CN(C)S(=O)(=O)c1ccc(Cl)cc1	-3	22	0	8	.
O=C(NC(c1ccc(F)cc1)c1ccc2ccccc2n1)C1CCN(Cc2cccc(C(F)(F)F)c2)CC1 (stereo not given)	-13	33	0	58*	4%
C[C@H](CO)N1C[C@H](C)[C@H](CN(C)Cc2ccc(Oc3ccccc3)cc2)Oc2ccc(NC(=O)Cn3cnnn3)cc2CC1=O	-3	-1	20	54*	-1%
COc1ccc2c3c([nH]c2c1)[C@H](CO)N(C(=O)CN(C)C)CC31CN(C(=O)c2ccncc2)C1	1	-13	0	1	.
Cc1ccc(C(=O)CN2C(=O)c3ccccc3S2(=O)=O)cc1	8	95*	.	77*	3%
O=C1CCC2S/C(=C/Nc3ccc(C(F)(F)F)cc3)C(=O)N12 (stereo not given)	17	-33	.	86*	-1%
Cc1noc(C)c1NC(=O)Nc1ccc2c(c1)C(=O)N([C@H](C)CO)C[C@H](C)[C@H](CN(C)C)OCCCC[C@H](C)O2	2	0	0	-1	.
CN(C)c1ccc(N=Nc2nc3ccccc3n2C)cc1	16	103*	.	86*	-3%
CC(C)(C)c1ccc(Oc2ccc(NC(=O)C3CC=CCC3C(=O)O)cc2)cc1 (stereo not given)	-37	25	4	70*	-14%
CC(C)NC(=O)N1CCC(n2nccc2NC(=O)CCOc2ccccc2)CC1	10	-2	0	6	.
COC(=O)c1c(CC[C@@H](CO)NC(=O)N2CCC[C@H]2Cn2cc(C3(O)CCCCC3)nn2)oc(C(C)=O)c1C(=O)OC	.	.	.	-9	.
N/C(=N\OC(=O)c1cc(Cl)ccc1Cl)c1cccnc1	.	-33	.	.	.
Cc1noc(C)c1NC(=O)Nc1cccc2c1O[C@H](CN(C)C(=O)Nc1cccc3ccccc13)[C@@H](C)CN([C@H](C)CO)C2=O	2	5	0	3	.
CN(C)c1ccc2c(c1)[C@@H]1C[C@@H](CC(=O)NCc3ccc(Oc4ccccc4)cc3)O[C@H](CO)[C@@H]1O2	-7	.	.	52*	3%
COc1ccc(CCC(C)NCC2CCCCC2)cc1 (stereo not given)	7	10	.	90*	2%
C=CCOC(=O)c1sc(NC(=O)c2ccc(OC)cc2)nc1C	6	-36	2	56*	2%
